# Experimental data reported in ChEMBL document CHEMBL4680186, “New azole antifungals with a fused triazinone scaffold” (Eur J Med Chem, 2020).
# Active and inactive are the calls of the source. The calls are words filed in the database; no cut-off is given here.
# How the values were obtained:
# Candida albicans [1] = test: Inhibition of sterol biosynthesis in Candida albicans CAAL93 assessed as ergostadienol level at 1 ng/ml after 18 hrs by GC-MS analysis (reference value: 1.6%); format: functional; parameters: scale not given: the % may be the effect or the level left
# [2] = Toxicity in CRL:WI rat assessed as mortality at 300 mg/kg, po up to 14 days; format: organism-based; conditions: in vivo, 336 h, time <=14 day
# Outline: (§1)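 Acute oral toxicity in rats: single gavage dose of 300 mg/kg bw (two groups). Behaviour, body weight change, toxicity signs and mortality were recorded at 30 min, 1, 2, 4 and 6 h after dosing, then daily for 14 days.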
# Candida albicans [3] = test: Antifungal activity against Candida albicans DSY292 harboring Erg1l G464S/R467K/Y132 infected in Swiss mouse assessed as reduction in kidney fungal burden at 10 mg/kg, po after 14 days; format: functional, organism-based; conditions: time 14.0 day
# Candida albicans [4] = test: Inhibition of sterol biosynthesis in Candida albicans CAAL93 assessed as lanosterol level at 1 ng/ml after 18 hrs by GC-MS analysis (reference value: 1.6%); format: functional; parameters: scale not given: the % may be the effect or the level left
# Candida albicans [5] = test: Antifungal activity against Candida albicans CAAL93 infected in Swiss mouse assessed as survival at 10 mg/kg, po after 14 days relative to control; format: functional; conditions: 336 h, time 14 day
# Outline: (§2)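 Swiss mice (~25 g) immunosuppressed with prednisolone 30 mg/kg s.c. one day before challenge; day 0 i.v. infection with C. albicans blastoconidia (5.10⁶ yeast/mL, 100 µL). Oral dosing 1 h post-infection, once daily for 5 days, 10 mg/kg (CAAL93) or 15 mg/kg (DSY292), vehicle 40% DMSO/25% Tween80/35% olive oil. Mice given 50% grapefruit juice ad libitum. Survival followed 14 days (log-rank Mantel-Cox).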
# [6] = system: Pichia kudriavzevii (Candida krusei); test: Antifungal activity against fluconazole-resistant Candida krusei CAKR7 assessed as reduction in microbial growth after 24 hrs by resazurin staining based spectrofluorometric method; conditions: CAKR7, 24 h
# Rhizopus arrhizus [7] = test: Antifungal activity against Rhizopus oryzae RHPOR2 assessed as reduction in microbial growth after 24 hrs by broth microdilution method; format: functional
# Outline: (§3)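 CLSI M38 broth microdilution in RPMI 1640 buffered to pH 7.0 with MOPS. Drugs were diluted in DMSO then medium; final range 0.032-16 mg/L. Conidia or sporangiospores came from 7-day potato dextrose agar cultures; diluted (2×) inocula were 0.9×10^4–4.7×10^4 CFU/mL. Incubation at 35 °C, read at 48 h except Zygomycetes at 24 h. MIC read visually as lowest concentration preventing 100% growth; duplicate.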
# Candida albicans [8] = test: Inhibition of sterol biosynthesis in Candida albicans CAAL93 assessed as lanosterol level at 10 ng/ml after 18 hrs by GC-MS analysis (reference value: 1.6%); format: functional; parameters: scale not given: the % may be the effect or the level left
# Outline: (§4)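 C. albicans CAAL93 blastospores were grown 18 h at 35 °C with stirring in 50 mL Sabouraud broth, with drug added before incubation. Cells were pelleted and saponified in ethanolic KOH at 80 °C for 60 min, and sterols extracted with hexane. Analysis by GC-MS (EI 70 eV, splitless injection at 250 °C, helium carrier); sterols identified by fragmentation pattern.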
# Mucor circinelloides = test: Antifungal activity against Mucor circinelloides MURI1 assessed as reduction in microbial growth after 24 hrs by broth microdilution method; format: functional; outline: as §3
# Candida albicans [9] = test: Inhibition of sterol biosynthesis in Candida albicans CAAL93 assessed as eburicol level at 10 ng/ml after 18 hrs by GC-MS analysis relative to control; format: functional; parameters: scale not given: the % may be the effect or the level left; outline: as §4
# Candida albicans [10] = test: Inhibition of sterol biosynthesis in Candida albicans CAAL93 assessed as 14alpha-methylfecosterol level at 10 ng/ml after 18 hrs by GC-MS analysis relative to control; format: functional; parameters: scale not given: the % may be the effect or the level left; outline: as §4
# Candida albicans [11] = test: Inhibition of sterol biosynthesis in Candida albicans CAAL93 assessed as eburicol level at 1 ng/ml after 18 hrs by GC-MS analysis relative to control; format: functional; parameters: scale not given: the % may be the effect or the level left
# [12] = Toxicity in CRL:WI rat assessed as behavioral changes at 300 mg/kg, po up to 14 days; format: organism-based; conditions: in vivo, 336 h, time <=14 day; outline: as §1
# Candida albicans [13] = test: Inhibition of sterol biosynthesis in Candida albicans CAAL93 assessed as other sterols level at 10 ng/ml after 18 hrs by GC-MS analysis (Rvb < 1%); format: functional; parameters: scale not given: the % may be the effect or the level left; outline: as §4
# Candida albicans [14] = test: Inhibition of sterol biosynthesis in Candida albicans CAAL93 assessed as episterol level at 1 ng/ml after 18 hrs by GC-MS analysis (reference value: 2%); format: functional; parameters: scale not given: the % may be the effect or the level left
# Candida albicans [15] = test: Inhibition of ergosterol biosynthesis in Candida albicans CAAL93 after 18 hrs by GC-MS analysis; format: functional; conditions: dose 1-10 ng/ml
# Candida albicans [16] = test: Inhibition of sterol biosynthesis in Candida albicans CAAL93 assessed as ergosterol level at 1 ng/ml after 18 hrs by GC-MS analysis (reference value: 89.7%); format: functional; parameters: scale not given: the % may be the effect or the level left
# Fusarium sp. = test: Antifungal activity against Fusarium sp. assessed as reduction in microbial growth […] by broth microdilution method; format: functional
# Candida albicans [17] = test: Antifungal activity against Candida albicans CAAL93 infected in Swiss mouse assessed as reduction in kidney fungal burden at 10 mg/kg, po after 14 days; format: functional, organism-based; conditions: time 14.0 day
# Scedosporium apiospermum = test: Antifungal activity against Scedosporium apiospermum SCAP1 assessed as reduction in microbial growth […] by broth microdilution method; format: functional
# Candida albicans [18] = test: Inhibition of sterol biosynthesis in Candida albicans CAAL93 assessed as fecosterol level at 1 ng/ml after 18 hrs by GC-MS analysis relative to control; format: functional; parameters: scale not given: the % may be the effect or the level left
# Candida albicans [19] = test: Inhibition of sterol biosynthesis in Candida albicans CAAL93 assessed as other sterols level at 1 ng/ml after 18 hrs by GC-MS analysis (Rvb < 1%); format: functional; parameters: scale not given: the % may be the effect or the level left
# Candida albicans [20] = test: Inhibition of sterol biosynthesis in Candida albicans CAAL93 assessed as ergostadienol level at 10 ng/ml after 18 hrs by GC-MS analysis (reference value: 1.6%); format: functional; parameters: scale not given: the % may be the effect or the level left; outline: as §4
# Rhizopus arrhizus [21] = test: Antifungal activity against Rhizopus oryzae RHPOR1 assessed as reduction in microbial growth after 24 hrs by broth microdilution method; format: functional; outline: as §3
# Candida albicans [22] = test: Inhibition of sterol biosynthesis in Candida albicans CAAL93 assessed as zymosterol level at 1 ng/ml after 18 hrs by GC-MS analysis (reference value: 1.6%); format: functional; parameters: scale not given: the % may be the effect or the level left
# Candida albicans [23] = test: Inhibition of ergosterol biosynthesis in Candida albicans CAAL93 at 1 ng/ml after 18 hrs by GC-MS analysis relative to control; format: functional
# [24] = Toxicity in CRL:WI rat assessed as weight gain at 300 mg/kg, po up to 14 days; format: organism-based; conditions: in vivo, 336 h, time <=14 day; outline: as §1
# Candida albicans [25] = test: Antifungal activity against Candida albicans DSY292 harboring Erg1l G464S/R467K/Y132 mutant infected in Swiss mouse assessed as survival at 15 mg/kg, po after 10 days; format: functional, organism-based; conditions: time 10.0 day; outline: as §2
# Candida albicans [26] = test: Inhibition of ergosterol biosynthesis in Candida albicans CAAL93 at 10 ng/ml after 18 hrs by GC-MS analysis relative to control; format: functional
# [27] = system: Pichia kudriavzevii (Candida krusei); test: Antifungal activity against fluconazole-resistant Candida krusei CAKR8 assessed as reduction in microbial growth after 24 hrs by resazurin staining based spectrofluorometric method; conditions: CAKR8, 24 h
# Candida albicans [28] = test: Inhibition of sterol biosynthesis in Candida albicans CAAL93 assessed as ergosterol level at 10 ng/ml after 18 hrs by GC-MS analysis (reference value: 89.7%); format: functional; parameters: scale not given: the % may be the effect or the level left; outline: as §4
# [29] = Toxicity in CRL:WI rat assessed as hunched back at 300 mg/kg, po up to 14 days; format: organism-based; conditions: in vivo, 336 h, time <=14 day; outline: as §1
smiles,measurement,setting,value
COc1ccc(-c2cc3cnn([C@H](C)[C@](O)(Cn4cncn4)c4ccc(F)cc4F)c(=O)n3c2)cc1,Activity,Candida albicans [1],3.7%
same,Activity,[2],Non-Toxic
same,Activity,Candida albicans [3],Active
same,Activity,Candida albicans [4],7.7%
same,survival at 10 mg/kg,Candida albicans [5],100%
same,MIC,[6],0.062 µg/mL
same,MIC,Rhizopus arrhizus [7],0.094 µg/mL
same,Activity,Candida albicans [8],25.2%
same,MIC,Mucor circinelloides,0.19 µg/mL
same,Activity,Candida albicans [9],23.1%
same,Activity,Candida albicans [10],3.6%
same,Activity,Candida albicans [11],1.8%
same,Activity,[12],Toxic
same,Activity,Candida albicans [13],5%
same,Activity,Candida albicans [14],11%
same,inhibition,Candida albicans [15],Dose-dependent effect
same,Activity,Candida albicans [16],61%
same,MIC,Fusarium sp.,> 16 µg/mL
same,Activity,Candida albicans [17],Active
same,MIC,Scedosporium apiospermum,3 µg/mL
same,Activity,Candida albicans [18],3.2%
same,Activity,Candida albicans [19],8.3%
same,Activity,Candida albicans [20],1.1%
same,MIC,Rhizopus arrhizus [21],0.0625 µg/mL
same,Activity,Candida albicans [22],3.3%
same,inhibition,Candida albicans [23],32%
same,Activity,[24],Non-Toxic
same,Survival,Candida albicans [25],Active
same,inhibition,Candida albicans [26],53%
same,MIC,[27],0.081 µg/mL
same,Activity,Candida albicans [28],42%
same,Activity,[29],Toxic
